# Source: ChEMBL document CHEMBL5029154, “Design, Synthesis, and Biological Evaluation of Organic Nitrite (NO2-) Donors as Potential Anticerebral Ischemia Agents” (J Med Chem, 2021)
# Calls of active or inactive are those of the source. No cut-off for these calls is given here.
# Tests used:
# Rattus norvegicus [1] = assay: Neuroprotective activity against middle cerebral artery occlusion-induced ischemia-reperfusion injury Sprague-Dawley rat model assessed as decrease in neurologic deficit scores at 95 to 9500 microg/kg, iv treated immediately reperfusion in presence of PTIO measured after 24 hrs; format: functional, organism-based; conditions: dose 95-9500 µg/kg
# In short: (§1)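 Male SD rats (12 weeks, 200–220 g; N = 8/group) underwent MCAO under […] (350 mg/kg) using a nylon intraluminal suture for 2 h, then reperfusion. Compound (95, 950 or 9500 μg/kg) was given iv immediately after reperfusion; where used, PTIO 1 mg/kg iv was given 30 min before. At 24 h, blinded scoring covered Longa neurological deficit, TTC infarct area/whole area, and edema from wet/dry brain weight (105 °C, 24 h).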
# Cortical neurone [2] = assay: Induction of NQO1 mRNA transcript level in OGD/R-induced rat primary cortical neuron pretreated at 1.8 uM for 24 hrs followed by subjected to OGD for 2 hrs measured after 24 hrs under normoxic condition by RT-qPCR analysis; format: functional, tissue-based
# In short: (§2)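 Primary rat cortical neurons were pretreated with 1.8 μM compound for 24 h, given 2 h OGD, then 24 h normoxic culture. Nrf2, HO-1 and NQO1 mRNA were measured by RT-qPCR. Cytoplasmic and nuclear protein (30 μg/lane) were blotted for Nrf2, with lamin A and β-actin as references, and quantified by densitometry as the nuclear:cytoplasmic ratio. Three independent experiments, mean ± SD.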
# Rattus norvegicus [3] = assay: Neuroprotective activity against middle cerebral artery occlusion-induced ischemia-reperfusion injury Sprague-Dawley rat model assessed as increase in HO-1 expression in cerebral ischemic penumbra at 950 microg/kg, iv treated immediately reperfusion measured after 24 hrs; format: functional, organism-based; conditions: dose 950.0 µg/kg
# In short: (§3)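 MCAO rat brain paraffin sections (3 μm) were blocked with 10% goat serum and stained by IHC for NQO-1 and HO-1 (1:200) and phospho-Nrf2 (1:100), with DAB detection and rabbit IgG as negative control. Average optical density of positive cells was scored blinded over five fields per sample.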
# Cortical neurone [4] = assay: Induction of Nrf2 protein level in OGD/R-induced rat primary cortical neuron pretreated at 1.8 uM for 24 hrs followed by subjected to OGD for 2 hrs measured after 24 hrs under normoxic condition by Western blot analysis; format: functional, tissue-based; in short: as §2
# Rattus norvegicus [5] = assay: Neuroprotective activity against middle cerebral artery occlusion-induced ischemia-reperfusion injury Sprague-Dawley rat model assessed as decrease in neurologic deficit scores at 950 microg/kg, iv pretreated for 2 hrs followed by reperfusion measured after 24 hrs in presence of PTIO; format: functional, organism-based; conditions: dose 950.0 µg/kg
# In short: (§4)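 Male SD rats (N = 8/group) were dosed iv at 95, 950 or 9500 μg/kg 2 h before 2 h MCAO (nylon suture, chloral hydrate anesthesia), then reperfused. Where used, PTIO 1 mg/kg iv was given 30 min before compound. At 24 h, blinded assessment covered Longa deficit score, TTC-stained 2 mm sections (infarct area/whole area), and edema by wet/dry weight.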
# Cortical neurone [6] = assay: (§5) Neuroprotective activity against in OGD/R-induced rat cortical neuron cytotoxicity assessed as activation of NO/cGMP/PKG pathway by measuring increase in PKG expression pretreated at 1.8 uM for 24 hrs followed by subjected to OGD for 2 hrs measured after 24 hrs under normoxic condition by Western blot analysis; format: functional, tissue-based
# [7] = GSH reactivity assessed as reaction rate measured at 1 equiv of GSH upto 24 hrs by HPLC analysis; format: ADME
# Rattus norvegicus [8] = assay: Neuroprotective activity against middle cerebral artery occlusion-induced ischemia-reperfusion injury Sprague-Dawley rat model assessed as decrease in cerebral edema degree at 950 microg/kg, iv pretreated for 2 hrs followed by reperfusion measured after 24 hrs in presence of PTIO; format: functional, organism-based; conditions: dose 950.0 µg/kg; in short: as §4
# Rattus norvegicus [9] = assay: Neuroprotective activity against middle cerebral artery occlusion-induced ischemia-reperfusion injury Sprague-Dawley rat model assessed as increase in NQO1 expression in cerebral ischemic penumbra at 950 microg/kg, iv treated immediately reperfusion measured after 24 hrs; format: functional, organism-based; conditions: dose 950.0 µg/kg; in short: as §3
# [10] = Drug metabolism in Sprague-Dawley rat assessed as peak nitrite release in plasma at 10 mg/kg, iv measured upto 120 mins by ion chromatography; format: ADME, organism-based; conditions: in vivo, 2 h
# In short: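 Male SD rats (N = 3/group) received a single iv dose. Plasma was sampled at 2, 5, 15, 30, 60, 90 and 120 min. Nitrite was quantified by ion chromatography. Values are mean ± SD.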
# Rattus norvegicus [11] = assay: Neuroprotective activity against middle cerebral artery occlusion-induced ischemia-reperfusion injury Sprague-Dawley rat model assessed as decrease in cerebral infarct volume at 95 to 9500 microg/kg, iv pretreated for 2 hrs followed by reperfusion measured after 24 hrs; format: functional, organism-based; conditions: dose 95-9500 µg/kg; in short: as §4
# Rattus norvegicus [12] = assay: Neuroprotective activity against middle cerebral artery occlusion-induced ischemia-reperfusion injury Sprague-Dawley rat model assessed as increase in Ki67+ cells in cerebral ischemic penumbra at 95 to 950 microg/kg, iv treated immediately reperfusion measured after 24 hrs in presence of PTIO by immunofluoresence assay; format: functional, organism-based; conditions: dose 95-950 µg/kg
# [13] = Neuroprotective activity against in OGD/R-induced rat cortical neuron apoptosis assessed as necrotic cells pretreated at 1.8 uM for 24 hrs followed by subjected to OGD for 2 hrs measured after 24 hrs under normoxic condition by PI/FITC-H staining based flow cytometry (reference value: 3.68%); format: functional, Cortical neurone
# Cortical neurone [14] = assay: Induction of HO-1 mRNA transcript level in OGD/R-induced rat primary cortical neuron pretreated at 1.8 uM for 24 hrs followed by subjected to OGD for 2 hrs measured after 24 hrs under normoxic condition by RT-qPCR analysis; format: functional, tissue-based; in short: as §2
# Cortical neurone [15] = assay: as §5, with “condition in presence of NS2028” for “condition”; format: functional, tissue-based
# Rattus norvegicus [16] = assay: Neuroprotective activity against middle cerebral artery occlusion-induced ischemia-reperfusion injury Sprague-Dawley rat model assessed as decrease in neurologic deficit scores at 95 to 9500 microg/kg, iv pretreated for 2 hrs followed by reperfusion measured after 24 hrs; format: functional, organism-based; conditions: dose 95-9500 µg/kg; in short: as §4
# Rattus norvegicus [17] = assay: Neuroprotective activity against middle cerebral artery occlusion-induced ischemia-reperfusion injury Sprague-Dawley rat model assessed as decrease in brain infarct volume at 95 to 9500 microg/kg, iv treated immediately reperfusion measured after 24 hrs; format: functional, organism-based; conditions: dose 95-9500 µg/kg; in short: as §1
# [18] = Stability of the compound under dark condition at 200 uM measured after 24 hrs by HPLC analysis; format: physicochemical
# Cortical neurone [19] = assay: Neuroprotective activity against in OGD/R-induced Sprague-Dawley rat cortical neuron injury assessed as cell viability pretreated at 1.8 uM for 24 hrs followed by subjected to OGD for 2 hrs measured after 24 hrs under normoxic condition; format: functional, tissue-based
# In short: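 Cortical neurons were isolated from SD rat cortex by enzymatic digestion, plated on poly-lysine in 10% FBS DMEM, and pretreated 24 h at 1.8 μM in basal medium with 2% B27. OGD was run in glucose/FBS-free DMEM under 1% O₂, followed by 24 h reoxygenation in 10% FBS DMEM. Viability was read by MTT; apoptosis was also assessed. Three independent experiments.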
# HUVEC = assay: Angiogenesis activity in HUVEC cells assessed as increase in tube formation at 1.8 uM measured after 8 hrs in presence of NS2028 by inverted microscopy; format: functional, cell-based; conditions: Homo sapiens
# In short: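 Early-passage HUVECs (passages 2–6), grown in DMEM with 10% FBS, glutamine, pyruvate and antibiotics, were seeded at 8 × 10⁴ cells/well on Matrigel. They were exposed to vehicle or compound for 8 h at 37 °C, 5% CO₂. Tubes were counted under an inverted microscope.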
compound,measurement,setting,value
O=C(/C(=C/c1ccccc1)C[N+](=O)[O-])c1ccccc1,Activity,Rattus norvegicus [1],inactive
same,Activity,Cortical neurone [2],Active
same,Activity,Rattus norvegicus [3],Active
same,Activity,Cortical neurone [4],Active
same,Activity,Rattus norvegicus [5],inactive
same,Activity,Cortical neurone [6],Active
same,Activity,[7],0.0214 h⁻¹
same,Activity,Rattus norvegicus [8],inactive
same,Activity,Rattus norvegicus [9],Active
same,Drug metabolism,[10],Metabolite_Detected
same,Activity,Rattus norvegicus [11],Active
same,Activity,Rattus norvegicus [12],inactive
same,Activity,[13],1.28%
same,Activity,Cortical neurone [14],Active
same,Activity,Cortical neurone [15],inactive
same,Activity,Rattus norvegicus [16],Active
same,Activity,Rattus norvegicus [17],Active
same,Stability,[18],Stable
same,Activity,Cortical neurone [19],Active
same,Activity,HUVEC,inactive
